# Data published in PubChem BioAssay.
# The source made the active and inactive calls.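 Rule for the calls, unless noted: active = GFP response above 150% of the DMSO level; inconclusive = fewer than 70 events counted for a yeast strain; inactive = the rest.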
# Columns and labels:
# [1] = RPL19A-GFP modulators, yeast TOR pathway, confirmation, cell-based, S. cerevisiae, flow cytometry, cherry picks, mother/daughter gates (AID 2270;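 active = GFP response below 50% of the DMSO control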); conditions: S. cerevisiae RPL19A-GFP strain, 3 h, at 10 µM, stronger effect = lower value, 100 = same GFP as DMSO wells
# [2] = LAP4-GFP expression modulators in yeast, confirmation, cell-based, cherry picks, flow cytometry, mother/daughter gates (AID 2271;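 active = GFP response above 150% of the DMSO control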;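 note: ratio of sample to DMSO plate mean so 100% equals DMSO level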); conditions: S. cerevisiae LAP4-GFP strain, 3 h, at 10 µM, stronger effect = higher value, 100 means same as DMSO control
# How it was run: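 Material: Alexa 633-stained baker's yeast GFP-fusion strain; Compound dosing: single test-compound dose, 10 µM final; Incubation: 30 °C, 3 h compound incubation, rotating; Detection: HT flow cytometry, GFP fluorescence channel; Control set: positive rapamycin (400 ng/mL), negative DMSO.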
# [3] = modulators of MEP2-GFP levels in yeast, confirmation, S. cerevisiae, flow cytometry GFP, cherry picks (AID 2272;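 active = GFP response above 150% of the DMSO control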;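 note: ratio of well signal to plate DMSO mean so 100% equals DMSO level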); conditions: S. cerevisiae MEP2-GFP strain, 3 h, at 10 µM, stronger effect = higher value
# [4] = AGP1-GFP expression modulators, hit retest, confirmation, cell-based, flow cytometry, S. cerevisiae, cherry picks (AID 2273);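 note: median GFP channel fluorescence over the whole cell population gate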; conditions: S. cerevisiae AGP1-GFP strain, 3 h, at 10 µM
# [5] = modulators of CIT2-GFP expression in yeast, confirmation, S. cerevisiae, GFP fusion, cherry picks, mother/daughter gates (AID 2274); conditions: S. cerevisiae CIT2-GFP strain, flow cytometry, 3 h, at 10 µM, stronger effect = higher value
# [6] = measured here: daughter cell gate
# [7] = measured here: mother cell gate
# [8] = measured here: daughter cell gate response
# [9] = measured here: mother cell gate response
Structure (SMILES),GFP response vs DMSO [1],"GFP response vs DMSO [1, 6] [%]","GFP response vs DMSO [1, 7] [%]",GFP response relative to DMSO [2],"GFP response relative to DMSO [2, 8] [%]","GFP response relative to DMSO [2, 9] [%]",GFP response vs DMSO [3],"GFP response, % of DMSO [4]","GFP response, % of DMSO [5]","GFP response, % of DMSO [5, 6] [%]","GFP response, % of DMSO [5, 7] [%]"
COc1cc(NC(=O)c2cccs2)ccc1NC(=O)c1cc2ccccc2o1,97% (inactive),96.9,98.7,96.7% (inactive),99.2,95.1,100% (inactive),99.9% (inactive),101% (inactive),101,101
CCCOc1ccc(N2C(=O)CC(SCCN)C2=O)cc1 (stereo not given),93.5% (inactive),92.9,94.6,101% (inactive),102,99.3,98.3% (inactive),92.3% (inactive),98.3% (inactive),101,96.1
COc1ccc(C(=O)Nc2cccc(C)c2)cc1,98.2% (inactive),99.3,96.9,109% (inactive),108,107,108% (inactive),101% (inactive),111% (inactive),108,108
O=C(/C=C/c1ccccc1)c1ccccc1O,103% (inactive),105,103,130% (inactive),130,129,153% (inactive),108% (inactive),137% (inactive),139,132
Cc1cccc(CSCc2ccc(C(=O)NC(C)C)o2)c1,101% (inactive),98.1,101,99.5% (inactive),95.9,99.4,96.8% (inactive),101% (inactive),102% (inactive),103,99.3
COc1ccccc1N1CCN(C(=O)c2ccccc2Oc2ccccc2)CC1,96.7% (inactive),97,95.2,91.8% (inactive),92.9,87.3,101% (inactive),98.6% (inactive),98.6% (inactive),97.6,93.8
CCCc1[nH]nc2c1C(c1ccc(OC)c(CSC3=NCCS3)c1)C(C#N)=C(N)O2 (stereo not given),96.8% (inactive),97.3,97.6,109% (inactive),109,107,97.5% (inactive),105% (inactive),95% (inactive),94.6,94.5
CCNC(=O)/C(C#N)=C/c1c(N2CC(C)OC(C)C2)nc2ccccn2c1=O (stereo not given),97.8% (inactive),99.3,98.1,99.5% (inactive),102,99.4,99% (inactive),106% (inactive),103% (inactive),103,104
CCOC(=O)C1CCCN(C(=O)c2ccc(-c3ccc([N+](=O)[O-])cc3)o2)C1 (stereo not given),99.8% (inactive),100,98.4,101% (inactive),101,101,103% (inactive),99.3% (inactive),100% (inactive),97.6,102
O=[N+]([O-])c1cc(CN2CCN(c3ccccc3)CC2)c(O)c2ncccc12,76.4% (inactive),108,59.5,161% (active),138,165,114% (inactive),78.8% (inactive),97.3% (inactive),106,88.2
O=C(OC(c1ccc(NS(=O)(=O)c2ccccc2)cc1)(C(F)(F)F)C(F)(F)F)c1ccccc1,100% (inactive),101,100,94.9% (inactive),95.1,95.1,110% (inactive),104% (inactive),92.2% (inactive),95.2,91.8
COC(=O)C1CCN(C(=O)COC(=O)CCc2nc3ccccc3c(=O)[nH]2)CC1,98.8% (inactive),99.6,99.8,97.7% (inactive),97.9,96.5,99.5% (inactive),98% (inactive),99.3% (inactive),102,95.6
O=c1[nH]c2c(=O)[nH]cnc2nc1-c1ccccc1,103% (inactive),94.9,96.3,97% (inactive),95.9,88.8,101% (inactive),98.2% (inactive),97.3% (inactive),86.6,89.5
O=C1C(=O)N(Cc2ccccc2)C(c2cccc(O)c2)/C1=C(\O)c1ccc2c(c1)OCCO2 (stereo not given),100% (inactive),100,100,95% (inactive),95.6,98.3,100% (inactive),95.2% (inactive),108% (inactive),106,109
CCCCN(CC)S(=O)(=O)c1ccc(C(=O)Nc2nnc(COC)o2)cc1,96.6% (inactive),96.7,98.1,100% (inactive),99.3,99.5,97.5% (inactive),103% (inactive),102% (inactive),100,101
CC1=CCC(C(=O)O)C(C(=O)Nc2ccc(-c3nc4ccc(C)cc4s3)cc2)C1 (stereo not given),99.2% (inactive),100,100,96.1% (inactive),96.6,96.2,98.8% (inactive),101% (inactive),112% (inactive),110,113
Nc1cccnc1S(=O)(=O)c1cccc(C(F)(F)F)c1,97.6% (inactive),97.1,97.2,96.7% (inactive),97.6,94,102% (inactive),98.9% (inactive),96.9% (inactive),99.1,93.8
O=C(O)c1cccc(S(=O)(=O)N2Cc3ccccc3C2)c1,96.9% (inactive),97.3,95.9,106% (inactive),101,108,101% (inactive),104% (inactive),100% (inactive),99.3,100
N=c1n(CCN2CCCCC2)c2ccccc2n1CC(=O)c1ccc(Cl)c(Cl)c1,99.5% (inactive),99,100,101% (inactive),100,102,100% (inactive),99.4% (inactive),96.5% (inactive),93.2,78.3
Cc1cccc(NC(=O)c2ccc([N+](=O)[O-])o2)c1,103% (inactive),105,101,126% (inactive),115,125,106% (inactive),96.2% (inactive),105% (inactive),106,101
CCSc1nnc(NC(=O)c2ccccn2)s1,101% (inactive),100,99.8,257% (active),223,254,122% (inactive),93.8% (inactive),97.8% (inactive),104,91
CCOC(=O)CNc1c(-c2ccc(O)cc2)nc2ccccn12,98.5% (inactive),99.3,98,100% (inactive),104,98.4,97.2% (inactive),104% (inactive),101% (inactive),103,103
O=S(=O)(c1ccccc1)N1N=C(c2ccccc2)CC1c1ccccc1 (stereo not given),105% (inactive),105,103,97% (inactive),97.5,97.3,112% (inactive),99.4% (inactive),106% (inactive),108,104
Cc1ccc(/C=C2/NC(=O)N(Cc3ccccc3)C2=O)o1,98.4% (inactive),99.8,98.8,112% (inactive),110,113,101% (inactive),101% (inactive),103% (inactive),105,101
Cc1[nH]c2ccccc2c1C(=O)C(C)OC(=O)C1CCC1 (stereo not given),98.2% (inactive),98.1,97.8,100% (inactive),101,100,110% (inactive),105% (inactive),106% (inactive),103,106
COc1ccc(NC(=O)CCc2nc(-c3ccccc3F)no2)cc1,95.6% (inactive),95.9,93.1,106% (inactive),101,106,101% (inactive),97.7% (inactive),97.2% (inactive),95.8,94.9
O=C(O)CCCn1nc(-c2ccccc2)c2ccccc21,99% (inactive),98.4,100,112% (inactive),112,111,103% (inactive),101% (inactive),103% (inactive),106,96.8
Cc1ccc(N2C3=C(C(=O)CC(C)(C)C3)C(c3cn(C)nc3C)C3=C2CC(C)(C)CC3=O)cc1,105% (inactive),102,104,119% (inactive),122,117,131% (inactive),103% (inactive),134% (inactive),132,132
Cn1cc(/C=C/c2cc[n+](C)cc2)c2cc(F)ccc21,102% (inactive),102,102,115% (inactive),117,116,134% (inactive),103% (inactive),115% (inactive),116,114
CC(C)CC[n+]1ccccc1/C=C/c1ccc(N(C)C)cc1,98.2% (inactive),94.9,95.5,107% (inactive),108,107,126% (inactive),107% (inactive),115% (inactive),119,113
